Bioassay records deposited in PubChem BioAssay by several laboratories.
MC4R antag cAMP: MC4R antagonists of cAMP signaling, primary screen, cell-based, TR-FRET, antagonist arm of biased-ligand search; Melanocortin receptor 4 (Homo sapiens), P32245; MC4R-expressing cells, MTII-stimulated cAMP, LANCE TR-FRET; inhibition, % at 6.5 µM; hit rate 0.48% among 360,000; AID 540295, 2011;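 active means inhibition above its plate's cutoff, the mean of tested wells on that plate plus 3 SD, cut at about 29% in these data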;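 further: 0% = Melanotan II alone and 100% = Melanotan II plus saturating MCL0020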
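System: U2OS cells stably expressing human melanocortin 4 receptor (MC4R). Reagent: Melanotan II challenge after compound preincubation. Doses: 6.5 µM. Times: 30-min compound, 1-h challenge, 1-h detection, room temperature. Measured by: TR-FRET with Eu-cAMP and labeled anti-cAMP, 671 nm. Replicates: singlicate.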
T cell HTS: modulators of CD8 T cell-vesicle binding, primary screen, mouse 2C CD8+ T cells, flow cytometry | 2C CD8+ T cell-vesicle binding; active compounds read low | response (vesicle binding), % at 7 µM | hit rate 0.068% among 330,000;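 active means response, share of CD8 T cells binding vesicles, and their 90th percentile fluorescence all below set limits, cut at about 80% in these data, passing the limit was not always enough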;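 further: values below 100% mean blocked vesicle binding to the CD8+ T cells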
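Also added: QL9-peptide-loaded Drosophila micro-vesicles bearing Ld, ICAM-1 and B7-1; Test system: purified 2C TCR transgenic mouse naive CD8+ T cells; Measured by: cytometric PE anti-B7-1 and Alexa647 anti-CD8 signals after 1% paraformaldehyde fixation; Timing: binding step 1.5 h, 37 °C, antibody labelling 20 min, ice.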
MC4R ag barr: MC4R agonists recruiting beta-arrestin, primary screen, cell-based, luminescence, agonist arm of biased-ligand search. U2OS MC4R beta-arrestin complementation; percent of melanotan II response, DMSO zero. activation, % at 8.9 µM. hit rate 0.98% among 360,000. AID 540308, 2011;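 active means activation above a per-plate cutoff, the mean activation of sample wells on that plate plus 3 SD, cut at about 8% in these data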
EP2 antag: human EP2 receptor antagonists, primary screen, TR-FRET cAMP, C6 glioma cells; Prostaglandin E2 receptor EP2 subtype (Homo sapiens), P43116; C6 glioma cells expressing human EP2; cells stimulated with saturating PGE2; inhibition, % at 25 µM; hit rate 0.52% among 260,000;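 active means percent inhibition above 40 after rounding to a whole number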;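 further: rat C6 glioma host cells with rolipram phosphodiesterase inhibitor present; the protocol text gives 20 µM as final concentration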
Target sequence (P43116 whole entry, looked up): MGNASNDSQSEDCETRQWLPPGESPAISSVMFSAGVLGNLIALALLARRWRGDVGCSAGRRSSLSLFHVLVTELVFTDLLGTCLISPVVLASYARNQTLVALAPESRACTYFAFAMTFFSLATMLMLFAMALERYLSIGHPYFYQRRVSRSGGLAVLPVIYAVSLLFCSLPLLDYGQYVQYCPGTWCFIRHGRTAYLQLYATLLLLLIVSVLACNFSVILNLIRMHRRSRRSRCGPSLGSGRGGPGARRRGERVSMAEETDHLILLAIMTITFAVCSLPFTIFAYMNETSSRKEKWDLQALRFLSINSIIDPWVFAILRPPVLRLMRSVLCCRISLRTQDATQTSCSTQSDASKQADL
EP2 mod: EP2 receptor modulators, cAMP readout, primary screen, cell-based, HTRF cAMP, PGE2 stimulation. AID 940, 2007. EP2-expressing cells, cAMP HTRF FRET, PGE2 co-stimulation. hit rate 0.83% among 260,000. induction, % at 25 µM;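 active means compounds whose cAMP rise, as percent of the full-agonist control response, exceeds 60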;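 further: rat C6 glioma line stably carrying human EP2 under a CMV promoter; the protocol text gives 20 µM as final concentration; 100% = response of wells given 1 µM PGE2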
Granule exo inh: LAMP-1 surface exposure blockers, TALL-104 cells – cell-based, flow cytometry, MLPCN library, primary screen; TALL-104 LAMP-1 surface exposure; cells stimulated with thapsigargin and PMA; inhibition, % at 10 µM; hit rate 0.66% among 360,000; AID 651702, 2012;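 active means inhibition above about 55%, limit read from the data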
Active calls of the source: *. An excerpt weighted towards active compounds, which were near 2.6% of everything screened.

CC(C)N1CCc2c(sc(NC(=O)c3cc(-c4cccs4)nc4ccccc34)c2C(N)=O)C1 was read as MC4R antag cAMP 15, T cell HTS 530, MC4R ag barr 5, EP2 antag 25, EP2 mod -73 and Granule exo inh 76*.
For C[C@H]1CN([C@@H](C)CO)C(=O)CCCn2nncc2CO[C@@H]1CN(C)Cc1ccc(Cl)c(Cl)c1 the results were MC4R antag cAMP 10, MC4R ag barr 1 and Granule exo inh 17.
Screening COc1cc(C(=O)N/N=C/c2ccc(OC(=O)c3ccccc3Cl)c(OC)c2)ccc1O returned MC4R antag cAMP 6, T cell HTS 312, MC4R ag barr 11* and Granule exo inh 13.
O=C(CN1CCN(c2ccccc2)CC1)N1CCc2ccccc21 was read as MC4R antag cAMP 7, T cell HTS 309, MC4R ag barr -1 and Granule exo inh 4.
Screening COc1ccccc1CNC(=O)c1sccc1C returned MC4R antag cAMP 5, T cell HTS 411, MC4R ag barr -1 and Granule exo inh -11.
`Cc1ccc2[nH]c(=O)c(CN(Cc3ccc(F)cc3)Cc3nnnn3C3CCCC3)cc2c1` gave EP2 antag 19 and EP2 mod 63*.
`Cc1cccc(C)c1NC(=O)c1cccc(C(=O)Nc2c(C)cccc2C)n1` gave MC4R antag cAMP 12, T cell HTS 190, MC4R ag barr -4 and Granule exo inh -6.
`Fc1ccc(CNc2nc(-c3cccnc3)nc3ccccc23)cc1` gave MC4R antag cAMP 1, T cell HTS 172, MC4R ag barr 4 and Granule exo inh 6.
`O=C(Nc1cc(Br)ccc1O)C1CC(c2ccccc2Cl)=NO1` (configuration not stated) gave MC4R antag cAMP 5, T cell HTS 182, MC4R ag barr 8.6*, EP2 antag 13, EP2 mod -95 and Granule exo inh -9.
O=C(Nc1cccnc1Cl)c1cc(-c2cccc(O)c2)on1 was read as MC4R antag cAMP 6, T cell HTS 362, MC4R ag barr 12* and Granule exo inh -5.
Screening COc1ccc(OCCNS(=O)(=O)c2cccc([N+](=O)[O-])c2)cc1 returned MC4R antag cAMP 7, T cell HTS 242, MC4R ag barr 0, EP2 antag 4, EP2 mod -15 and Granule exo inh 4.
Screening C#CCOCCOCCOCCNc1nc(N2CCN(C(=O)CCCCCCCCCCNC(=O)Cn3cc(C[C@@H](C)O)nn3)CC2)nc(N2CCN(C(=O)CCCCCCCCCCNC(=O)[C@H](CCCCN)n3cc(CCCC(=O)O)nn3)CC2)n1 returned MC4R antag cAMP 3, T cell HTS 214, MC4R ag barr 1 and Granule exo inh 2.
For CN(C)C(=O)c1cccc(-c2cnc3c(NC=O)cc(-c4ccccc4N(C)C)cn23)c1 the results were MC4R antag cAMP -33, MC4R ag barr 9.2* and Granule exo inh -8.
Screening CCCCCCCCCCS(=O)(=O)N/N=C/c1ccc(O)cc1 returned MC4R antag cAMP 2, T cell HTS 305, MC4R ag barr 9.0*, EP2 antag 3, EP2 mod 10 and Granule exo inh 1.
`CCOC(=O)c1sc(N/N=C/c2ccccc2)nc1C` gave MC4R antag cAMP 11, T cell HTS 252, MC4R ag barr 0, EP2 antag 16, EP2 mod 62* and Granule exo inh 3.
For Cc1ccc2cc(CN(Cc3ccccc3)Cc3nnnn3C3CCCC3)c(=O)[nH]c2c1 the results were MC4R antag cAMP 2, T cell HTS 832, MC4R ag barr 8, EP2 antag 6, EP2 mod 62* and Granule exo inh -2.
Screening NC(=O)c1nnn(Cc2cc(Cl)c(C(=O)c3ccc(Cl)cc3)c(Cl)c2)c1N returned EP2 antag 44*, EP2 mod -15 and Granule exo inh 14.
O[C@@H](c1cc(C(F)(F)F)nc2c(Cl)cc(Cl)cc12)[C@@H]1CCCCN1 was read as EP2 antag 58* and EP2 mod 14.
Screening O=Cc1ccc(O)cc1O returned MC4R antag cAMP 11, T cell HTS 341, MC4R ag barr -2 and Granule exo inh 1.
`CC1CCCCN1S(=O)(=O)c1csc(C(N)=O)c1` (configuration not stated) gave MC4R antag cAMP 1, T cell HTS 234, MC4R ag barr 2 and Granule exo inh 1.
`COc1ccccc1NC(=O)C(Sc1ccccc1)c1ccccc1` (configuration not stated) gave MC4R antag cAMP -1, T cell HTS 247, MC4R ag barr 0, EP2 antag 5, EP2 mod 40 and Granule exo inh -5.
Cc1ccc(N2CC(C(=O)Nc3cccnc3)CC2=O)cc1 (configuration not stated) was read as MC4R antag cAMP -1, T cell HTS 440, MC4R ag barr -2, EP2 antag 5, EP2 mod -11 and Granule exo inh 2.
For O=C1c2ccccc2-c2c(NCCc3ccccc3)c(=O)[nH]c3cccc1c23 the results were EP2 antag 10 and EP2 mod 66*.
Screening CC(C)COC(=O)NC1c2ccccc2Oc2ccccc21 returned MC4R antag cAMP 12, T cell HTS 302, MC4R ag barr 10*, EP2 antag 3, EP2 mod 21 and Granule exo inh 4.
`Cc1ccc2nc(N3C(=O)C(O)=C(C(=O)c4ccc(C)o4)C3c3ccc(O)cc3)sc2c1` (configuration not stated) gave MC4R antag cAMP 22, T cell HTS 263, MC4R ag barr -1, EP2 antag 49*, EP2 mod -8 and Granule exo inh 8.
Screening CCCN1CCN(c2ncnc3scc(C4COc5ccccc5O4)c23)CC1 (configuration not stated) returned MC4R antag cAMP -4, T cell HTS 450, MC4R ag barr 1, EP2 antag 2, EP2 mod 7 and Granule exo inh 0.
CN(C)Cc1c(C(=O)N/N=C/c2ccccc2OCc2c(F)cccc2Cl)nnn1-c1nonc1N was read as MC4R antag cAMP 22, T cell HTS 214, MC4R ag barr -1 and Granule exo inh 95*.
